This note sets out measurements from ChEMBL document CHEMBL1139414, “Conformationally constrained analogues of diacylglycerol. 29. Cells sort diacylglycerol-lactone chemical zip codes to produce diverse and selective biological activities” (J Med Chem, 2008).

Molecules are shown by their SMILES.

In this assay the target is Protein kinase C alpha type (Mus musculus, UniProt P20444). Kind of assay: Displacement of [3H]PDBu form mouse PKCalpha by scintillation counting. In outline: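 Partially purified mouse PKCα; competition with [³H]PDBU. ID50 obtained by fitting a sigmoidal competition curve and converted to Ki = ID50/(1+L/Kd). Pure compounds tested at 6–7 concentrations; crude library compounds at a single 1 μM concentration. Triplicates per concentration, at least three experiments; mean ± SEM.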
Consider `O=C1OC(CO)(COC(=O)c2ccc(C(F)(F)F)cc2)C/C1=C/c1ccc([N+](=O)[O-])cc1` (racemic), for which the inhibitory constant (Ki) was determined as 176 nM. This counts as sub-micromolar. Then `CCCCCC/C=C1/CC(CO)(COC(=O)C(CC)CCCC)OC1=O` (racemic), with 15.2 nM. Then `COc1ccc(/C=C2/CC(CO)(COC(=O)c3ccccc3C)OC2=O)cc1` (racemic), with 173 nM; and `O=C1OC(CO)(COC(=O)C(c2ccccc2)c2ccccc2)C/C1=C/c1ccc(F)c(Cl)c1` (racemic), with 73 nM; and `CCCCCC/C=C1/CC(CO)(COC(=O)c2ccc(C(F)(F)F)cc2)OC1=O` (racemic), with 55.7 nM. Then `CC(C)(C)CC(=O)OCC1(CO)C/C(=C/c2ccc(Cl)c(F)c2)C(=O)O1` (racemic), with 45.1 nM. As for `CCCC(CCC)C(=O)OCC1(CO)C/C(=C\c2ccc(C(F)(F)F)cc2)C(=O)O1` (racemic; form 2), the Ki turned out to be 16.6 nM. This Ki is about 2.7-fold lower than that of the compound before.

Turning to `COc1ccc(/C=C2/CC(CO)(COC(=O)c3ccccc3)OC2=O)cc1` (racemic), the affinity, expressed as Ki, was 299 nM. `CC(CC(=O)OCC1(CO)C/C(=C/c2ccc(Br)cc2)C(=O)O1)CC(C)(C)C` (racemic) showed a Ki of 27.3 nM. In turn, `CCC(C(=O)OCC1(CO)C/C(=C/c2ccccc2C(F)(F)F)C(=O)O1)c1ccccc1` (racemic) had a Ki of 59 nM. Under `CCCCCC/C=C1/CC(CO)(COC(=O)c2c(C)cc(C)cc2C)OC1=O` (racemic) stands 41.4 nM; under `COc1ccc(C(=O)OCC2(CO)C/C(=C/c3ccccc3)C(=O)O2)cc1` (racemic), 492 nM. Turning to `CCCC(CCC)C(=O)OCC1(CO)C/C(=C\c2ccc(Cl)c(F)c2)C(=O)O1` (racemic; form 1), the Ki turned out to be 3.38 nM. Under `CC(CC(=O)OCC1(CO)C/C(=C/c2ccc(F)c(Cl)c2)C(=O)O1)CC(C)(C)C` (racemic) stands 22.4 nM. Under `CC(C)c1cc(C(C)C)c(C(=O)OCC2(CO)C/C(=C/c3ccccc3)C(=O)O2)c(C(C)C)c1` (racemic) stands 160 nM. For the compound `CC(C)(C)C(=O)OCC1(CO)C/C(=C/c2cc(C(F)(F)F)cc(C(F)(F)F)c2)C(=O)O1` (racemic), the Ki was determined as 39.8 nM. This Ki lies about 4-fold lower than the previous one. Then `COc1ccc(C(=O)OCC2(CO)C/C(=C\c3ccc([N+](=O)[O-])cc3)C(=O)O2)cc1` (racemic; form 1), with 281 nM; and `CCC(C(=O)OCC1(CO)C/C(=C/c2ccc(F)c(Br)c2)C(=O)O1)c1ccccc1` (racemic), with 22.3 nM; and `COc1ccc(/C=C2\CC(CO)(COC(=O)c3c(C)cc(C)cc3C)OC2=O)cc1` (racemic; form 1), with 3.7 nM.

Consider `CC(CC(=O)OCC1(CO)C/C(=C/c2ccc(C(F)(F)F)cc2)C(=O)O1)CC(C)(C)C` (racemic), for which the Ki was found to be 18.4 nM. Under `CCCC(CCC)C(=O)OCC1(CO)C/C(=C/c2ccc(Br)cc2)C(=O)O1` (racemic) stands 10.7 nM. As for `CCCCC(/C=C1/CC(CO)(COC(=O)c2ccc(OC)cc2)OC1=O)CC` (racemic), the Ki turned out to be 234 nM. The compound `CCC(C(=O)OCC1(CO)C/C(=C\c2ccc(-c3ccc(C(F)(F)F)cc3)cc2)C(=O)O1)c1ccccc1` (racemic; form 1) came in with a Ki of 108 nM. For the compound `CCCC(CCC)C(=O)OCC1(CO)C/C(=C/c2ccc(-c3ccc(C(F)(F)F)cc3)cc2)C(=O)O1` (racemic), the Ki was determined as 40.6 nM.

`CCC(C(=O)OCC1(CO)C/C(=C/c2ccc(Cl)c(F)c2)C(=O)O1)c1ccccc1` (racemic): the Ki worked out at 45.1 nM. Under `CCCCC(/C=C1/CC(CO)(COC(=O)c2ccc(N(C)C)cc2)OC1=O)CC` (racemic; form 2) stands 134 nM; under `O=C1OC(CO)(COC(=O)C(c2ccccc2)c2ccccc2)C/C1=C/c1ccc(F)cc1` (racemic), 81.8 nM. Under `CCCCCC/C=C1/CC(CO)(COC(=O)c2ccc([N+](=O)[O-])cc2)OC1=O` (racemic) stands 146 nM; under `CC(C)c1cc(C(C)C)c(C(=O)OCC2(CO)C/C(=C/c3ccc(N(C)C)cc3)C(=O)O2)c(C(C)C)c1` (racemic), 660 nM; under `CCCCC(CC)C(=O)OCC1(CO)C/C(=C\c2ccc(F)c(Br)c2)C(=O)O1` (racemic; form 2), 2.07 nM. `CCCC(CCC)C(=O)OCC1(CO)C/C(=C\c2ccc(Cl)c(F)c2)C(=O)O1` (racemic; form 2) returned a Ki of 21.5 nM. This Ki lies about 10-fold higher than the previous one. Then `CCC(C(=O)OCC1(CO)C/C(=C\c2ccc(-c3ccc(C(F)(F)F)cc3)cc2)C(=O)O1)c1ccccc1` (racemic; form 2), with 18.3 nM; and `CCCCCC/C=C1/CC(CO)(COC(=O)c2c(C(C)C)cc(C(C)C)cc2C(C)C)OC1=O` (racemic; form 2), with 126 nM; and `CC(C)(C)C(=O)OCC1(CO)C/C(=C/c2ccc(OC(F)(F)F)cc2)C(=O)O1` (racemic), with 22.5 nM.

Turning to `CC(C)C(=O)OCC1(CO)C/C(=C/c2ccc(OC(F)(F)F)cc2)C(=O)O1` (racemic), the Ki amounted to 54.7 nM. Against the preceding compound, the Ki is about 2.4-fold higher.

For `CCCC(CCC)C(=O)OCC1(CO)C/C(=C\c2ccc(F)cc2)C(=O)O1` (racemic; form 2), the Ki turned out to be 17.1 nM. Under `CCCCC(CC)C(=O)OCC1(CO)C/C(=C\c2ccc([N+](=O)[O-])cc2)C(=O)O1` (racemic) stands 3.1 nM; under `CC(CC(=O)OCC1(CO)C/C(=C/c2ccc(F)cc2)C(=O)O1)CC(C)(C)C` (racemic), 16.8 nM. Then `CCCCCCC(=O)OCC1(CO)C/C(=C/c2ccc(OC)cc2)C(=O)O1` (racemic), with 113 nM; and `CCCCCCC(=O)OCC1(CO)C/C(=C/C2CCCCC2)C(=O)O1` (racemic), with 77.5 nM; and `CCCCC(CC)C(=O)OCC1(CO)C/C(=C/c2ccccc2C(F)(F)F)C(=O)O1` (racemic), with 22.8 nM. Then `CCC(C(=O)OCC1(CO)C/C(=C/c2cc(C(F)(F)F)cc(C(F)(F)F)c2)C(=O)O1)c1ccccc1` (racemic), with 52.9 nM; and `CC(C)C(=O)OCC1(CO)C/C(=C/c2ccc(C(F)(F)F)cc2)C(=O)O1` (racemic), with 78 nM. With `CN(C)c1ccc(/C=C2/CC(CO)(COC(=O)c3ccccc3)OC2=O)cc1` (racemic), the inhibition constant Ki worked out at 654 nM. For the compound `Cc1ccc(C(=O)OCC2(CO)C/C(=C/c3ccccc3)C(=O)O2)cc1` (racemic), the affinity corresponds to a Ki of 138 nM. Against the preceding compound, the Ki is about 4.7-fold lower. `CN(C)c1ccc(/C=C2\CC(CO)(COC(=O)c3ccc(N(C)C)cc3)OC2=O)cc1` (racemic; form 2) returned an inhibitory constant (Ki) of 1080 nM. For `CCCCCC/C=C1/CC(CO)(COC(=O)C2CCCCC2)OC1=O` (racemic), the affinity corresponds to a Ki of 28.9 nM. Compared with the last compound, the Ki is about 37-fold lower. Under `CCCC(CCC)C(=O)OCC1(CO)C/C(=C/c2ccc(Cl)cc2)C(=O)O1` (racemic) stands 13.1 nM; under `CCCCCC/C=C1/CC(CO)(COC(=O)c2ccccc2C)OC1=O` (racemic), 49.5 nM. The compound `CN(C)c1ccc(/C=C2/CC(CO)(COC(=O)C3CCCCC3)OC2=O)cc1` (racemic) displayed a Ki of 373 nM. This Ki lies about 7.5-fold higher than the previous one.

`Cc1ccccc1C(=O)OCC1(CO)C/C(=C/c2ccc(N(C)C)cc2)C(=O)O1` (racemic) had a Ki of 376 nM. The Ki values of the last two compounds are within 1.5-fold of each other.

As for `CC(C)(C)C(=O)OCC1(CO)C/C(=C/c2ccc(Br)cc2)C(=O)O1` (racemic), the inhibition constant Ki was 26.1 nM. `CCCCC(/C=C1/CC(CO)(COC(=O)c2ccc(C)cc2)OC1=O)CC` (racemic) gave a Ki of 171 nM. Then `Cc1ccc(C(=O)OCC2(CO)C/C(=C/c3ccc(N(C)C)cc3)C(=O)O2)cc1` (racemic), with 406 nM; and `CCCCC(/C=C1/CC(CO)(COC(=O)c2ccccc2C)OC1=O)CC` (racemic), with 189 nM; and `CCCCC(CC)C(=O)OCC1(CO)C/C(=C/c2ccc([N+](=O)[O-])cc2)C(=O)O1` (racemic), with 73.5 nM. Then `Cc1ccccc1C(=O)OCC1(CO)C/C(=C/c2ccc(C(F)(F)F)cc2)C(=O)O1` (racemic), with 47.8 nM; and `CCCCC(/C=C1/CC(CO)(COC(=O)c2ccc(C(F)(F)F)cc2)OC1=O)CC` (racemic), with 187 nM. Under `O=C1OC(CO)(COC(=O)C(c2ccccc2)c2ccccc2)C/C1=C/c1cc(C(F)(F)F)cc(C(F)(F)F)c1` (racemic) stands 79.5 nM.

On to `CC(C)c1cc(C(C)C)c(C(=O)OCC2(CO)C/C(=C/c3ccc([N+](=O)[O-])cc3)C(=O)O2)c(C(C)C)c1` (racemic), for which the Ki is 124 nM. Under `O=C1OC(CO)(COC(=O)c2ccccc2)C/C1=C/c1ccc([N+](=O)[O-])cc1` (racemic) stands 320 nM. Under `CCCCC(/C=C1/CC(CO)(COC(=O)c2ccc(N(C)C)cc2)OC1=O)CC` (racemic; form 1) stands 466 nM.

In the case of `Cc1ccc(C(=O)OCC2(CO)C/C(=C/C3CCCCC3)C(=O)O2)cc1` (racemic), the affinity corresponds to a Ki of 110 nM.

`CCC(C(=O)OCC1(CO)C/C(=C/c2ccc(F)c(Cl)c2)C(=O)O1)c1ccccc1` (racemic) yielded an inhibition constant (Ki) of 31.9 nM. `CCC(C(=O)OCC1(CO)C/C(=C/c2ccc(Cl)cc2)C(=O)O1)c1ccccc1` (racemic): affinity was put at a Ki of 47.6 nM. This Ki and that of the compound before are within 1.5-fold of each other. Under `CC(C)(C)CC(=O)OCC1(CO)C/C(=C/c2ccc(Br)cc2)C(=O)O1` (racemic) stands 50.2 nM. Under `CC(C)(C)C(=O)OCC1(CO)C/C(=C/c2ccc(C(F)(F)F)cc2)C(=O)O1` (racemic) stands 36.3 nM. `CCCCC(/C=C1/CC(CO)(COC(=O)c2c(C(C)C)cc(C(C)C)cc2C(C)C)OC1=O)CC` (racemic) had an inhibition constant (Ki) of 187 nM. Then `O=C1OC(CO)(COC(=O)c2ccccc2)C/C1=C/C1CCCCC1` (racemic), with 203 nM; and `Cc1cc(C)c(C(=O)OCC2(CO)C/C(=C/c3ccccc3)C(=O)O2)c(C)c1` (racemic), with 60.2 nM; and `CCCCC(/C=C1/CC(CO)(COC(=O)C2CCCCC2)OC1=O)CC` (racemic), with 123 nM. Then `CC(C)C(=O)OCC1(CO)C/C(=C/c2ccccc2C(F)(F)F)C(=O)O1` (racemic; form 2), with 158 nM; and `CCCCCC/C=C1/CC(CO)(COC(=O)c2ccc(N(C)C)cc2)OC1=O` (racemic), with 131 nM; and `O=C1OC(CO)(COC(=O)c2ccc(C(F)(F)F)cc2)C/C1=C/c1ccccc1` (racemic), with 103 nM.
